Data taken from the EternaBench riboswitch data.

Tested on: MS2 coat protein
Assay: apparent Kd, MS2 coat protein; higher = weaker binding; RNA-MaP array; FMN 200 µM where present
How it was run: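 The apparent Kd is the median of filtered binding-curve fits, one per cluster, to green signal normalised to red-channel RNA signal and control-cluster median Fmax. The clusters were on Illumina sequencing chips, and stalled E. coli RNA polymerase had transcribed the designs on them. Titration used SNAP-549-labelled MS2 coat protein from 0.7 or 1.5 nM, doubling to 3 µM, without and then with constant ligand, in 100 mM Tris-HCl pH 7.5, 80 mM KCl, 4 mM MgCl2, BSA, DTT, yeast tRNA and Tween-20.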

[1] = designed as: OFF switch for flavin mononucleotide, no ligand
[2] = ligand present: flavin mononucleotide, designed as: OFF switch for flavin mononucleotide
[3] = designed as: ON switch for flavin mononucleotide, no ligand
[4] = ligand present: flavin mononucleotide, designed as: ON switch for flavin mononucleotide

UAGCUUGACGCAGGAUAUCCAGGGCUGAGAUGAGGAGAAGGGCGCCAAACAUGAGGAUCACCCAUGUAUUAUGCAGGGUCCUCA
apparent Kd [1]: 336 nM | apparent Kd [2]: 315 nM

UAGGACUACGUAGGAUAUGUAGUAGAUUACUACAUGAGGAUCACCCAUGUAAGCAUGUGAUUAGGACAGAAGGACGUGGUAAAU
apparent Kd [3]: 24.8 nM | apparent Kd [4]: 8.91 nM

UAGGAGCAAGGAUAUACGAGGAUAUGGUAGUUUGUAGAGUGACAUGAGGAUCACCCAUGUAGAAGGUGCGUGUG
apparent Kd [1]: 123 nM | apparent Kd [2]: 99.7 nM

UAGGUGGAAGGAUAUACAUAUGGCCUAUGAGAUACUUCACGACAUGAGGAUCACCCAUGUAGAAGGUCUACCGU
apparent Kd [1]: 17.9 nM | apparent Kd [2]: 39.4 nM

UAGGUGUGAGGAUAUGGUAAAGAUAAAAUGAUGAAAGAACUCCAGAAGGCACAUGAGGAUCACCCAUGUAGAUG
apparent Kd [1]: 29.2 nM | apparent Kd [2]: 54.9 nM

UAUAAACAUGAGGAUCACCCAUGUAAUAAUAUGGGAGGAUAUCAGAUUUAAUUUAAUUUAUGAGAAGGCCUAAUAU
apparent Kd [3]: 627 nM | apparent Kd [4]: 43.1 nM

UAUAACCAAGGAUAUACAUGAGGAUCACCCAUGUAAUAUAGUAUAAUAUAUGUAAAAUGUAGAAGGUGGGAUGU
apparent Kd [1]: 32 nM | apparent Kd [2]: 34 nM

UAUAAGAACGAAGGAUAUGGUUACAUGAGGAUCACCCAUGUAUUAAUUUUGAUCUAUUUUUAUAACCAGAAGGUCGAGAGUAAA
apparent Kd [1]: 36.2 nM | apparent Kd [2]: 49.5 nM

UAUAUAAUAUUACACAUGAGGAUCACCCAUGUACAUGGGAUAGAGGAUAUACAAAUAUUAGUGGUGUAGAAGGUUAAUAUAUAU
apparent Kd [1]: 266 nM | apparent Kd [2]: 71 nM

UAUAUACAUGAGGAUCACCCAUGUCAGGAUAUGCGCCGAUUAUAUACAUAAGAUCGGUGCAGAAGGGACACUAA
apparent Kd [1]: 35.5 nM | apparent Kd [2]: 67.2 nM

UAUAUAUAGUAAGGAUAUGUAAUUCUUUUAUAAACAGAAGGUACUGACAUGAGGAUCACCCAUGUUUUAGUGUGGGCAUGUAGA
apparent Kd [1]: 66.3 nM | apparent Kd [2]: 81.9 nM

UAUAUAUAGUAAGGAUAUGUAUUCAUUUUAUAAACAGAAGGUACUGACAUGAGGAUCACCCAUGUUUUAGUGUGGGCAUGUAGA
apparent Kd [1]: 81.5 nM | apparent Kd [2]: 132 nM

UAUAUAUAGUAAGGAUAUGUAUUUAUGUUAUAAACAGAAGGUACUGACAUGAGGAUCACCCAUGUUUUAGUGUGGGCAUGUAGA
apparent Kd [1]: 87.9 nM | apparent Kd [2]: 122 nM

UAUAUAUAGUAAGGAUAUGUAUUUAUUUGAUAAACAGAAGGUACUGACAUGAGGAUCACCCAUGUUUUAGUGUGGGCAUGUAGA
apparent Kd [1]: 81.6 nM | apparent Kd [2]: 131 nM

UAUAUAUUCGUAGGAUAUCCGUUAAAACCAUGUGGAGAAGGACGAACAUGAGGAUCACCCAUGUAUCAUGGUGUAGACAAUUUU
apparent Kd [1]: 40.3 nM | apparent Kd [2]: 187 nM

UAUAUGUCAGGAUAUCGAUUGGAGCGGAAUUUAGCUUUGGUCGAGAAGGGACAUGAGGAUCACCCAUGUUCCUC
apparent Kd [1]: 30 nM | apparent Kd [2]: 142 nM

UAUAUGUCAGGAUAUUAAUUAAAAUGGAAUUUAGUUUUAAUUAAGAAGGGACAUGAGGAUCACCCAUGUUCCUC
apparent Kd [1]: 20.9 nM | apparent Kd [2]: 128 nM

UAUAUGUGAGGAUAUCAGGUGUGCUAGCGUACUGGUACAUCUGAGAAGGCACAUGAGGAUCACCCAUGUUUCUU
apparent Kd [1]: 26.3 nM | apparent Kd [2]: 88 nM

UAUCCACAUGAGGAUCACCCAUGUGAGGAUAUGAUACUAUGUACUUCGGUACAUAGUAUCAGAAGGCACAGGUC
apparent Kd [1]: 21.3 nM | apparent Kd [2]: 36.3 nM

UAUCGUGUUCGAGGAUAUGAAACUAGGCCGGGCACUGUAUACCCGCCUGUCUCAGAAGGCGGACAUGAGGAUCACCCAUGUAAA
apparent Kd [1]: 202 nM | apparent Kd [2]: 17.4 nM

UAUCUAUUUAUGGGAUUAGAAUAUGAGGAUAUCAUUUAUUUAUACAUGAGGAUCACCCAUGUUUCUGAGAAGGCAUAUUUAAUA
apparent Kd [3]: 20.3 nM | apparent Kd [4]: 6.73 nM

UAUGGUAAAGUCAGGAUAUACGUACAUAAUUCUAGGUAGAAGGGACAUGAGGAUCACCCAUGUAUGGUAGUGUU
apparent Kd [1]: 73 nM | apparent Kd [2]: 84 nM

UAUGGUUAAGUCAGGAUAUGCUCGUAGAAGUCUAUGCAGAAGGGACAUGAGGAUCACCCAUGUAUGGUCGUGUU
apparent Kd [1]: 94.3 nM | apparent Kd [2]: 177 nM

UAUGUUAGCACAGGAUAUUGUUAUUAUUUAAUUCAAGAAGGGUGUACAUGAGGAUCACCCAUGUUAUGGUUUUAUCUUUUACAA
apparent Kd [1]: 1280 nM | apparent Kd [2]: 457 nM

UAUUAACACGAAGGAUAUGGUUACAUGAGGAUCACCCAUGUAUGUAUAUUGAUCUAGAUUUUUGACCAGAAGGUCGUGAGUAAA
apparent Kd [1]: 23.9 nM | apparent Kd [2]: 38.2 nM

UAUUAGUAAGGAUAUCUCGUCAUGGACGUGAGUCCAUGACGAGAGAAGGUACAUGAGGAUCACCCAUGUUCAUU
apparent Kd [1]: 15.9 nM | apparent Kd [2]: 18.3 nM

UAUUUAAUCUCAGGAUAUAACAUUACAUACAAAUUAGAAGGGAGAACAUGAGGAUCACCCAUGUACAUGAGGAUCACCCAUGUU
apparent Kd [3]: 692 nM | apparent Kd [4]: 576 nM

UAUUUUAACUAAGGAUAUCUAUAAUAAUUUGAAACAUGAGGAUCACCCAUGUUCAUGGGUUUUUAAGAGAAGGUAGAUGAAUAA
apparent Kd [3]: 59.8 nM | apparent Kd [4]: 26.1 nM

UAUUUUUAUGUAAGGAUAUGGGUUUGGUUGCGGGCUUAGAAGGUACAUGAGGAUCACCCAUGUAUUUUGUGCAU
apparent Kd [1]: 32.8 nM | apparent Kd [2]: 35.3 nM

UCAACCAGCGCCGGUUGAACAUGAGGAUCACCCAUGUACUCCAGAAGGCCGCCCAAGAACGGAGUGGAGGAUAUGGAAGUUCUC
apparent Kd [3]: 75.7 nM | apparent Kd [4]: 39.9 nM

UCAAUUUUGCGAGGAUAUCGACCAUUCCUCUUUACAUGAGGAUCACCCAUGUUCUUUUUCUACAACGAGAAGGCGCUCAUAGUU
apparent Kd [1]: 55.5 nM | apparent Kd [2]: 67.1 nM

UCACGGAGCCUAGGAUAUACAUGAGGAUCACCCAUGUAUUGACGUUAGUGCUGGACUGAUUUGCUGUAGAAGGAGGUCACUGAG
apparent Kd [1]: 16.6 nM | apparent Kd [2]: 18.3 nM

UCAGGCUUCGAGAAGGACAUGAAUCGUAGCAUUGCUACGAUGAAAUAUACAUGAGGAUCACCCAUGUAGGAUAUCGGAGUCUGC
apparent Kd [1]: 5.35 nM | apparent Kd [2]: 6.13 nM

UCAGGCUUCGAGAAGGACAUGAGGAUCACCCAUGUGCGUGUGAAGCAGCCGUGAGGCUGCAUCAUGUAGGAUAUCGGAGUCUGU
apparent Kd [1]: 92.3 nM | apparent Kd [2]: 554 nM

UCAGGCUUCGAGAAGGACAUGAGGAUCACCCAUGUUAACAUGAAGCAGCCGUGAGGCUGCAUCAUGUAGGAUAUCGGAGUCUGC
apparent Kd [1]: 5.44 nM | apparent Kd [2]: 6.09 nM

UCAGGCUUCGAGAAGGACAUGAGGAUCACCCAUGUUAAUUUGAAGCAGCCGUGAGGCUGCAUCAUGUAGGAUAUCGGAGUCUGC
apparent Kd [1]: 6.17 nM | apparent Kd [2]: 10.2 nM

UCAUAAUAGAUCCUAUUUAUCUACAUGAGGAUCACCCAUGUGCAGGAUAUGCUAUAAUUUAAUAAGCAGAAGGGCAAUUUCAGA
apparent Kd [1]: 96.8 nM | apparent Kd [2]: 381 nM

UCAUGGUAGCAGGAUAUGCUUGUUUUUUUUUUUGCAGAAGGGCUUACAUGAGGAUCACCCAUGUGUUAGGUCUA
apparent Kd [1]: 25.2 nM | apparent Kd [2]: 30.8 nM

UCAUGUUAAGGAUAUACAUGAGGAUCACCCAUGUUUGUUCAAAAUCUUAGAUCCCAAUGUAGAAGGUGGCUGUA
apparent Kd [1]: 75.8 nM | apparent Kd [2]: 75.4 nM

UCAUUUAUCACAGGAUAUAUUAGUAUACAGUUGUUUGGCUCUUACAUAUUAAUAGAAGGGUGCAACAUGAGGAUCACCCAUGUA
apparent Kd [3]: 262 nM | apparent Kd [4]: 102 nM

UCAUUUAUUACAGGAUAUGUUAGUAUUCAGUUGUUUGGUUAUUACUUAUUUACAGAAGGGUAGAACAUGAGGAUCACCCAUGUA
apparent Kd [3]: 407 nM | apparent Kd [4]: 329 nM

UCAUUUCAGUAAGGAUAUUAAUUCAUGACGAUACAUGAGGAUCACCCAUGUUAAGAAGGUACUAAUACAAAUAAUGCAUUGUUC
apparent Kd [1]: 12.4 nM | apparent Kd [2]: 11.2 nM

UCAUUUCUGUAAGGAUAUUAAUUCAUGACGAUACAUGAGGAUCACCCAUGUUAAGAAGGUACAAAUACAAAUAAUGCAUUGUUC
apparent Kd [1]: 11.8 nM | apparent Kd [2]: 10.6 nM

UCCAAAUCGUAGAAGGGUGACAUGAGGAUCACCCAUGUGCAGCAACCGUGAACGGCCAUGCUGCCACAGGAUAUACGAUGGAGU
apparent Kd [3]: 14.1 nM | apparent Kd [4]: 29.8 nM

UCCACUGCUGAGAAGGGAUACGUCUGGUUCGCAUCAGGAUAUCGAUACAGUGCAGCAUGAGGACAUGAGGAUCACCCAUGUAUC
apparent Kd [3]: 11 nM | apparent Kd [4]: 8.98 nM

UCCAGGCGAGGAUAUACAAAGAUUUUUUCGUUUUGUCUCGAACAUGAGGAUCACCCAUGUAGAAGGUGCUGCUG
apparent Kd [1]: 57.5 nM | apparent Kd [2]: 52.9 nM

UCCCGUUGUCAGAAGGCUCCUCGGAACCCGAGGAGAGGAUAUGACACAUGAGGAUCACCCAUGUGCCCGGUCGUGACAAAGGUG
apparent Kd [1]: 13.4 nM | apparent Kd [2]: 146 nM

UCCCGUUGUCAGAAGGCUCCUCGUAACCCGAGGAGAGGAUAUGACACAUGAGGAUCACCCAUGUGCCCGGUCGUGACAAAGGUG
apparent Kd [1]: 11.7 nM | apparent Kd [2]: 158 nM

UCCCUAAGGCAGGCCGACCAUACAUGAGGAUCACCCAUGUCGAGAAGGUGCUCACGGGUGGGUGGCAAGGAUAUCGGGUCGGAU
apparent Kd [3]: 92.9 nM | apparent Kd [4]: 43.6 nM

UCCCUAGAAGUAAGGAUAUGUCGAUGGCCAAUUCGAUAGAAGGUACAUGAGGAUCACCCAUGUGACCUACUGGG
apparent Kd [1]: 15.7 nM | apparent Kd [2]: 23.7 nM

UCCGAACAUGAGGAUCACCCAUGUCUAAUACGUCAAGGAUAUGGGCGCGGAGAACCGCAACCAGAAGGUGAGAAAU
apparent Kd [3]: 507 nM | apparent Kd [4]: 89.4 nM

UCCGCUCGAGGAUAUACAUGAGGAUCACCCAUGUUUCCCUGUUGUUUGGCCUUAGGAUGUAGAAGGCGACGUUA
apparent Kd [1]: 17.7 nM | apparent Kd [2]: 17.8 nM

UCCGGGUGCCAGAAGGGAGAUGGUUCGGAGGUCUCAGGAUAUGGCACAUGAGGAUCACCCAUGUGUUUACGUAAUUACAUGAGA
apparent Kd [1]: 20.9 nM | apparent Kd [2]: 21.6 nM

UCCUCUUUGAAGAAGGCGUGGCCAUGCAAGCCGCGAGGAUAUUCACAUGAGGAUCACCCAUGUGGAUUUCAGUCCGCUCAAAAC
apparent Kd [1]: 13.4 nM | apparent Kd [2]: 68 nM

UCCUGACCGAGAGAUAGGAGUAGUAGAAGGCGACCGGUGCCAGAUGACAUGAGGAUCACCCAUGUCGAGGAUAUACUACAGAAU
apparent Kd [1]: 6.99 nM | apparent Kd [2]: 9.63 nM
